SENP1 inh: blocks the human SENP1 SUMO protease catalytic domain; Q9P0U3; recombinant SENP1 catalytic domain, CyPet-SUMO1-YPet FRET cleavage; inhibition, % at 10 µM; 360,000 tested, 0.21% active; AID 624204;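 active = inhibition at least 30% at 10 µM, raw YFP signal under a set limit, fluorescence ratio 0.5 to 1.5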
Target sequence (Q9P0U3 419-644 limits assumed): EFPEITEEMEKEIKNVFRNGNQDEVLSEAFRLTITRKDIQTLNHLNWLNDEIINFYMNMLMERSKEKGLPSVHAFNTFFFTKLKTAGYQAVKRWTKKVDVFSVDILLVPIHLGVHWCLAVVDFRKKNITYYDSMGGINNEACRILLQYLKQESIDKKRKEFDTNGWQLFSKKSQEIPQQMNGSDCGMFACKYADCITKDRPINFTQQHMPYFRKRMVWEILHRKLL
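Compound: 10 µM single point, 0.5% DMSO; Test system: hSENP1 catalytic domain, recombinant; Timing: 50 min reaction at room temperature; Technique: FRET, CFP and YFP emission; Control set: no-enzyme wells low, DMSO-plus-enzyme wells high control.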
SENP7 inh: inhibitors of human SENP7 protease; Q9BQF6; recombinant SENP7, Z-RLRGG-aminoluciferin luminescence, 40 min; inhibition, % at 5 µM; 330,000 tested, 1.5% active;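 active = inhibition above about 50% at the single test dose, limit read from the data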
SENP8 block-1: SENP8 protease inhibition; inhibition, % at 10 µM; 330,000 tested, 1.2% active; purified SENP8, Z-RLRGG-aminoluciferin cleavage, luminescence; in the data active = inhibition above about 50%
Target sequence (Q96LD8 whole entry, looked up): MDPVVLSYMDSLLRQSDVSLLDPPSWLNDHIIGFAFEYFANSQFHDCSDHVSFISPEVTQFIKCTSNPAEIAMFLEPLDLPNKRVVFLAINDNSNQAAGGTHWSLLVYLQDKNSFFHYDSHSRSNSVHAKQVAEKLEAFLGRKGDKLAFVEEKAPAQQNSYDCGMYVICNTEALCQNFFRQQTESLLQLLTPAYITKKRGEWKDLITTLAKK
SENP6 inh: blocks the human protease SENP6; Q9GZR1; inhibition, % at 10 µM; 330,000 tested, 1.8% active; AID 2599; Recombinant SENP6 catalytic domain, aminoluciferin luminescence;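 active = inhibition above about 50% at the single tested dose, limit read from the data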
SENP8 block-2: blocks human SENP8 cleavage of Nedd8 substrate; inhibition, % at 20 µM; Q96LD8; AID 602440; recombinant SENP8, Nedd8 substrate fluorescence; 360,000 tested, 0.64% active; in the data active = inhibition mostly above about 40%, no sharp cut-off; inactive = mostly below about 27%
HSP90 refold inh: HSP90 refolding inhibition in rabbit reticulocyte lysate. 290,000 tested, 0.91% active. luciferase refolding luminescence, 3 h. inhibition, % at 5.6 µM;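 active = inhibition above the screen-wide mean plus 3 SD, computed separately per campaign, cut at about 16% in these data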;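 note: inhibitors lower the luminescence because luciferase stays unfolded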
SENP8 conf: human SENP8 inhibition, confirmed; shares compounds with SENP7 inh; Recombinant SENP8, Z-RLRGG-aminoluciferin luminescence, 60 min; inhibition, % at 12.5 µM; 6,200 tested, 40% active; AID 488912;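 active = mean inhibition across replicates above about 50%, limit read from the data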
SENP6 conf: human SENP6 inhibition, confirmed; 6,200 tested, 58% active; recombinant SENP6, Z-RLRGG-aminoluciferin luminescence; inhibition, % at 12.5 µM; AID 488915; shares compounds with SENP7 inh
SENP7 conf: confirmation of human SENP7 protease inhibitors | recombinant SENP7, Z-RLRGG-aminoluciferin luminescence, 40 min | inhibition, % at 12.5 µM | AID 488917 | 6,200 tested, 69% active | shares compounds with SENP7 inh
Casp3 select: caspase-3 inhibition (SENP selectivity assay); AID 488918; 6,200 tested, 60% active; shares compounds with SENP7 inh; inhibition, % at 12.5 µM; purified caspase-3, Z-DEVD-aminoluciferin luminescence, 60 min;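 active = mean inhibition above about 50%, limit read from the data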
Target sequence (P42574 28-227 limits assumed): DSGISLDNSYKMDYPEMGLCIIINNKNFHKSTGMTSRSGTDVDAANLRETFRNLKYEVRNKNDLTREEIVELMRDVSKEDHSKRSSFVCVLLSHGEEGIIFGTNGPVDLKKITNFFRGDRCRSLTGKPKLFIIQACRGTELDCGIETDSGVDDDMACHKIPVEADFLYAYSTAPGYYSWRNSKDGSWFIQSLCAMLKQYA
Luc interf: interferes with luciferase luminescence in SENP counter-screen; shares compounds with SENP7 inh; Pre-incubated SENP8/Z-RLRGG-aminoluciferin, luciferase luminescence interference; inhibition, % at 12.5 µM; 6,200 tested, 39% active; AID 488919;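 active = mean inhibition above about 50% when retested at one dose, limit read from the data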
Hits are given with their value; . = inactive; / = no result given. Only some compounds are listed: those with a hit (about 2.9% of all), similar ones and a draw of the others.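 Rule for the calls, unless noted: active = mean inhibition above about 50% in the one-dose retest (limit read from the data); inactive = the rest.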

SMILES	SENP1 inh	SENP7 inh	SENP8 block-1	SENP6 inh	SENP8 block-2	HSP90 refold inh	SENP8 conf	SENP6 conf	SENP7 conf	Casp3 select	Luc interf
OCC[C@@H]1C[C@H](O)[C@@H](O)[C@]2(CCCO2)O1	.	.	.	.	.	/	/	/	/	/	/
NC(=O)c1cccc(-c2cnc(N)c(C(=O)c3cccnc3)n2)c1	.	/	/	/	.	/	/	/	/	/	/
C=CCc1c(C)nc(-c2ccccc2)nc1N/N=C/c1ccccc1	.	.	.	.	.	.	/	/	/	/	/
CC1CCc2nc3sc4c(c3c(N)c2C1)CCCC4 (stereo not given)	.	.	.	.	.	.	/	/	/	/	/
Cc1nnc(N2C(=O)C(O)=C(C(=O)c3ccco3)C2c2ccc(C(C)(C)C)cc2)s1 (stereo not given)	.	.	.	86	.	.	.	.	.	.	.
c1ccc(CCNc2nc(-c3ccncc3)cs2)cc1	.	.	.	.	.	.	/	/	/	/	/
CN(CC(=O)Nc1ccc(F)c(Cl)c1)S(=O)(=O)c1ccc2c(c1)n(C)c(=O)c(=O)n2C	.	.	.	.	.	.	/	/	/	/	/
O=c1c(-c2ccc(F)cc2)coc2c3c(ccc12)OCCO3	.	76	.	.	.	.	.	.	.	.	.
CCN(CC)S(=O)(=O)c1ccc(C(C)NC(=O)Cc2c[nH]c3ccccc23)cc1 (stereo not given)	.	.	.	.	.	.	/	/	/	/	/
Oc1cccc2cnccc12	.	.	.	.	.	.	/	/	/	/	/
Cn1cccc1C(=O)C(=O)Nc1ccccc1C(F)(F)F	.	.	.	.	.	.	/	/	/	/	/
CCCCN1C(=O)C(C(=O)OCc2ccccc2)CC2=C1CCCC2=O (stereo not given)	.	/	/	/	.	/	/	/	/	/	/
CCOC(=O)N/N=C\c1ccc(OC(=O)c2ccc3c(c2)OCO3)cc1	.	72.0	57.8	66.3	.	.	.	.	.	.	.
CC(=Nc1ccc(Br)cc1)c1sc2ccccc2c1O	.	73.3	61.3	79.8	.	.	.	.	.	.	.
Cc1ccc(C=Nc2ccccc2C#N)s1	.	.	67	83	.	.	.	67	87	72	62
Cc1cc(NC(=O)c2ccccc2F)on1	.	.	.	.	.	.	/	/	/	/	/
O=S(=O)(Nc1ccc(-c2nc3cccnc3s2)cc1)c1cccs1	.	.	.	65	.	.	.	.	.	.	.
Cc1ccc(-c2nnc(-c3ccccc3)o2)cc1Br	.	75	.	59	.	.	.	.	.	.	.
CCSC1=NCCN1C(=O)C(C)(C)Oc1ccc(Cl)cc1	.	.	.	.	.	.	/	/	/	/	/
Cc1cc(-c2nc3cccnc3s2)ccc1NS(=O)(=O)c1cccs1	.	74	91	95	.	.	89	92	98	86	55
Cc1ccccc1/C(N)=N/OC(=O)/C=C/c1ccccc1	.	60	.	67	.	.	51	52	83	71	64
Cc1ccc(C(=O)NC(=S)N(C)C2CCCCC2)cc1	.	.	.	.	.	.	/	/	/	/	/
Cc1ccc(C(=O)N2CCN(Cc3ccccc3)CC2)o1	.	.	.	.	.	.	/	/	/	/	/
O=C(NNc1cc(Br)c(O)c(Br)c1)c1ccccc1	.	.	.	.	.	.	/	/	/	/	/
Oc1ccc(-c2nc3ncccn3c2Nc2ccc3c(c2)OCO3)cc1	.	93	.	86	.	.	.	.	.	.	.
SMILES	SENP1 inh	SENP7 inh	SENP8 block-1	SENP6 inh	SENP8 block-2	HSP90 refold inh	SENP8 conf	SENP6 conf	SENP7 conf	Casp3 select	Luc interf
N#Cc1cnn2cc(-c3ncc(C(F)(F)F)cc3Cl)cnc12	.	.	.	.	.	.	/	/	/	/	/
CCOC(=O)[C@]12CCCC=C1N(Cc1cccc3ccccc13)C(=O)[C@H](CC(=O)NCCCOC)C2	.	/	/	/	.	/	/	/	/	/	/
O=C(Nc1scc(-c2ccc(Br)cc2)c1C(=O)O)c1ccccc1F	.	.	87	88	.	/	87	86	68	77	.
N=c1cc(C2(O)CCCCC2)n2c(nc3ccccc32)s1	.	58	.	62	.	.	.	.	80	62	54
COc1ccc2c(c1)oc(=O)c1ccccc12	.	.	.	.	.	.	/	/	/	/	/
Cc1ccc(OCCn2c(=S)[nH]c3ccccc32)c(C(C)C)c1	.	.	.	.	.	.	/	/	/	/	/
Fc1ccccc1SCc1nnc(-c2ccccc2Br)o1	.	.	53	.	.	.	66	67	86	.	.
CCOC(=O)c1cc2c(=O)c3ccccc3oc2nc1C	.	58	.	58	.	.	.	.	67	74	.
CNC(C)C#Cc1ccc2c(=O)c3cc(C)c(C)cc3oc2c1 (stereo not given)	.	.	67	93	.	/	.	.	.	.	71
O=C(c1ccc(Cl)s1)N1CCc2ccccc21	.	89	81	89	.	.	54	68	81	80	54
c1ccc2c(c1)CCN(c1nc(CN3CCOCC3)nc3sc4c(c13)CCCC4)C2	.	.	.	.	.	.	/	/	/	/	/
Cc1cc(C(=O)Nc2ccc(Br)cn2)sc1C	.	87	84	84	.	/	81	87	97	78	64
NNC(=O)c1ccc(NS(=O)(=O)c2ccc(Br)cc2)cc1	/	.	.	.	/	.	/	/	/	/	/
Clc1ccc(-c2cc(-c3ccccc3)on2)cc1	.	58	.	.	.	/	.	.	.	.	.
CSc1ccc(-c2cc(=O)c3ccccc3o2)cc1	.	.	57.0	59.1	.	.	66.2	62.7	83.8	51.4	.
COc1ccc(/C=C2\CCc3ccccc3C2=O)cc1OC	.	.	.	52	.	.	69	62	62	.	.
CC(=O)Nc1ccc2c(c1)OCCOCCOc1cc(NC(C)=O)ccc1OCCOCCOCCO2	/	.	.	.	/	.	/	/	/	/	/
